Source: ChEMBL document CHEMBL1212838, “Investigations on the 2-thiazolylhydrazyne scaffold: synthesis and molecular modeling of selective human monoamine oxidase inhibitors” (Bioorg Med Chem, 2010)

Key:
Homo sapiens = species on record: Homo sapiens; assay: Selectivity index, ratio of IC50 for human recombinant MAOA to IC50 for human recombinant MAOB
[1] = target: T1, Amine oxidase [flavin-containing] A (Homo sapiens, UniProt P21397); assay: Inhibition of human MAOA by fluorimetry
T1 sequence (P21397 whole entry): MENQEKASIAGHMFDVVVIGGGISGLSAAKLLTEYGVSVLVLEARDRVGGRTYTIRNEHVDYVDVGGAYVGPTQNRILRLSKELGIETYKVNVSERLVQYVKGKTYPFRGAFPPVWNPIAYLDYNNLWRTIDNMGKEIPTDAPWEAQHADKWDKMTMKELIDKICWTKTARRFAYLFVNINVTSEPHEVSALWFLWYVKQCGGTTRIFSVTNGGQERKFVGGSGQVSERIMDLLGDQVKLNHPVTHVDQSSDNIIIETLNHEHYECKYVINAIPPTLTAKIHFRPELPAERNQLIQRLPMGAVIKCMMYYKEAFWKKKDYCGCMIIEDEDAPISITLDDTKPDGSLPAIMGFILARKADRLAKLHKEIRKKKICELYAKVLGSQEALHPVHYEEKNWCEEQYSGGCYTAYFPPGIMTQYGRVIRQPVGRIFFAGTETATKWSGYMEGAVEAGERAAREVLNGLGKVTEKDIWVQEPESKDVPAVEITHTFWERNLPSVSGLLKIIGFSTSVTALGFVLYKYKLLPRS

[2] = target: T2, Amine oxidase [flavin-containing] B (Homo sapiens, UniProt P27338)
T2 sequence (P27338 whole entry): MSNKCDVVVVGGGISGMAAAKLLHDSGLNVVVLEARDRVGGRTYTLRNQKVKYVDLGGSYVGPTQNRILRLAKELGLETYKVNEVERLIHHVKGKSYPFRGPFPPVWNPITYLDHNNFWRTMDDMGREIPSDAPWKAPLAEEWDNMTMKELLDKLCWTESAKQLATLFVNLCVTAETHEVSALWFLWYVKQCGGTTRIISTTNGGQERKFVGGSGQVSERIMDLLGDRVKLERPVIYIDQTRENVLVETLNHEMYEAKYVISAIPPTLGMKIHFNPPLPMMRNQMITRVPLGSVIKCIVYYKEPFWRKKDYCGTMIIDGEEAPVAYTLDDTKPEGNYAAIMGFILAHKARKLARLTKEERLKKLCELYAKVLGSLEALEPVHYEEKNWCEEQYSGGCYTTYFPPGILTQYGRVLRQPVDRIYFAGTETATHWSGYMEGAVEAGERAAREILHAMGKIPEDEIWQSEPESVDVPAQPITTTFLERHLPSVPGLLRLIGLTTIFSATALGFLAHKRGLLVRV

[3] = target: T1, Amine oxidase [flavin-containing] A; assay: Inhibition of human MAOA at 100 uM by fluorimetry
Procedure, shortened: (§1)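 Recombinant human MAO-A or MAO-B, each at an amount set to oxidize 165 pmol p-tyramine/min, preincubated 15 min at 37 °C with compound in 0.05 M sodium phosphate pH 7.4. Reaction started with final 200 µM Amplex Red, 1 U/mL HRP and 1 mM p-tyramine. Resorufin fluorescence (ex 545, em 590 nm) read over 15 min at 37 °C; enzyme-free background subtracted.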

[4] = target: T2, Amine oxidase [flavin-containing] B; assay: Inhibition of human MAOB at 100 uM by fluorimetry; procedure, shortened: as §1
[5] = target: T2, Amine oxidase [flavin-containing] B; assay: Inhibition of human MAOB at 1 uM by fluorimetry
[6] = target: T1, Amine oxidase [flavin-containing] A; assay: Inhibition of human MAOA at 500 nM
Procedure, shortened: (§2)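 Reversibility test: hMAO-A or hMAO-B with compound was ultrafiltered on a 30 kDa membrane. Retained enzyme was resuspended in sodium phosphate buffer at 4 °C and recentrifuged, three centrifugations in all. An aliquot was then assayed fluorimetrically with p-tyramine/Amplex Red. Percent inhibition was computed for washed and unwashed samples against vehicle controls; n = 5.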

[7] = target: T1, Amine oxidase [flavin-containing] A; assay: Reversible inhibition of human MAOA at 500 nM by centrifugation-ultrafiltration method; procedure, shortened: as §2
[8] = target: T2, Amine oxidase [flavin-containing] B; assay: Inhibition of human MAOB at 5 uM
[9] = target: T2, Amine oxidase [flavin-containing] B; assay: Inhibition of human MAOB at 5 nM by centrifugation-ultrafiltration method; procedure, shortened: as §2
[10] = target: T1, Amine oxidase [flavin-containing] A; assay: Inhibition of human MAOA at 100 nM
[11] = target: T1, Amine oxidase [flavin-containing] A; assay: Reversible inhibition of human MAOA at 100 uM by centrifugation-ultrafiltration method; procedure, shortened: as §2

Compound | Ratio IC50 (Homo sapiens) | IC50 [1] [nM] | IC50 [2] [nM] | further results
CCCCC/C(C)=N/Nc1nc(-c2cccc(OC)c2)cs1 | 0.17 | 1150 | 6720 | 
COc1cccc(-c2csc(NN=C3CCC(C)CC3)n2)c1 (configuration not stated) | 21 | 749 | 35.5 | 
COc1cccc(-c2csc(N/N=C/c3cccnc3)n2)c1 | 0.18 | 538 | 2910 | 
COc1cccc(-c2csc(N/N=C(\C)c3ccccn3)n2)c1 |  |  |  | inhibition at 100 µM [3]: 40%; inhibition at 100 µM [4]: 40%
COc1cccc(-c2csc(N/N=C/c3cccc4ccccc34)n2)c1 |  | 3640 |  | inhibition at 100 µM [4]: 40%
COc1cccc(-c2csc(N/N=C(\C)c3cccc4ccccc34)n2)c1 |  |  |  | inhibition at 100 µM [3]: 40%; inhibition (INH) ([4]; 100 µM): Not Active
O=C(NCCN1CCOCC1)c1ccc(Cl)cc1 [MOCLOBEMIDE] |  |  |  | IC50 [5]: Not Active
COc1cccc(-c2csc(N/N=C/c3ccco3)n2)c1 | 0.051 | 343 | 6780 | 
COc1cccc(-c2csc(NN=C3CCCCC3)n2)c1 | 60 | 1910 | 31.9 | 
COc1cccc(-c2csc(N/N=C(\C)c3cccnc3)n2)c1 | 119 | 455 | 3.81 | inhibition at 0.5 µM [6]: 59.1%; inhibition at 0.5 µM [7]: 65.1%; inhibition at 5 µM [8]: 63.7%; inhibition at 0.005 µM [9]: 67.2%
CCC/C(C)=N/Nc1nc(-c2cccc(OC)c2)cs1 | 1.5 | 1310 | 871 | 
COc1cccc(-c2csc(N/N=C3\CCCC3C)n2)c1 (configuration not stated) | 31 | 836 | 26.6 | 
COc1cccc(-c2csc(N/N=C3\CCC(C)C3)n2)c1 (configuration not stated) | 6.3 | 1450 | 231 | 
CCC(CC)=NNc1nc(-c2cccc(OC)c2)cs1 | 1.1 | 824 | 772 | 
COc1cccc(-c2csc(N/N=C/c3c[nH]c4ccccc34)n2)c1 | 0.52 | 414 | 800 | 
CCCCCC/C(C)=N/Nc1nc(-c2cccc(OC)c2)cs1 |  | 1380 |  | inhibition at 100 µM [4]: 40%
COc1cccc(-c2csc(NN=C3CCCCCC3)n2)c1 | 60 | 1780 | 29.5 | 
COc1cccc(-c2csc(N/N=C/c3cccs3)n2)c1 | 0.93 | 458 | 494 | 
COc1cccc(-c2csc(N/N=C(\C)c3ccco3)n2)c1 | 0.2 | 333 | 1680 | 
COc1cccc(-c2csc(N/N=C(\C)c3cc4ccccc4oc3=O)n2)c1 | 0.8 | 5560 | 6970 | 
COc1cccc(-c2csc(N/N=C(\C)c3ccncc3)n2)c1 | 32 | 3710 | 116 | 
COc1cccc(-c2csc(NN=C3CCCC3)n2)c1 | 0.56 | 592 | 1060 | 
O=C1Nc2ccccc2C1=O [ISATIN] |  |  |  | inhibition at 100 µM [3]: 40%; inhibition at 0.1 µM [10]: 40.3%; inhibition at 100 µM [11]: 12.1%
COc1cccc(-c2csc(NN=C(C)C)n2)c1 | 0.87 | 4430 | 5070 | 
COc1cccc(-c2csc(N/N=C(\C)c3cccs3)n2)c1 | 1.15 | 636 | 551 | 
COc1cccc(-c2csc(N/N=C3\CCCC(C)C3)n2)c1 (configuration not stated) | 9.3 | 679 | 72.7 | 
COc1cccc(-c2csc(N/N=C/c3ccncc3)n2)c1 | 0.61 | 698 | 1140 | 
COc1cccc(-c2csc(N/N=C3\CCCCC3C)n2)c1 (configuration not stated) | 60 | 737 | 12.2 | 
